Publication PMC11447854 (ACS Omega, 2024)

How the values were obtained:
HeLa cells = experiment: cells; format: cell-based, human; conditions: for IC50: Homo sapiens, HeLa, 24 h, read-out: cell-based IC50 (HeLa, μM); for F, activity fold compared to hit compounds, F = IC50(Hit)/IC50(Lead): from HeLa IC50, hit = 6a, 7a or 8a of the same series; for activity improvement compared to gefitinib (fold): HeLa cells, IC50 versus commercial drug gefitinib
rhCOX-2 = biological target: T1, rhCOX-2 (Homo sapiens, UniProt P35354); experiment: COX-2 enzyme-based activity test; format: biochemical
T1 sequence (P35354 18-604): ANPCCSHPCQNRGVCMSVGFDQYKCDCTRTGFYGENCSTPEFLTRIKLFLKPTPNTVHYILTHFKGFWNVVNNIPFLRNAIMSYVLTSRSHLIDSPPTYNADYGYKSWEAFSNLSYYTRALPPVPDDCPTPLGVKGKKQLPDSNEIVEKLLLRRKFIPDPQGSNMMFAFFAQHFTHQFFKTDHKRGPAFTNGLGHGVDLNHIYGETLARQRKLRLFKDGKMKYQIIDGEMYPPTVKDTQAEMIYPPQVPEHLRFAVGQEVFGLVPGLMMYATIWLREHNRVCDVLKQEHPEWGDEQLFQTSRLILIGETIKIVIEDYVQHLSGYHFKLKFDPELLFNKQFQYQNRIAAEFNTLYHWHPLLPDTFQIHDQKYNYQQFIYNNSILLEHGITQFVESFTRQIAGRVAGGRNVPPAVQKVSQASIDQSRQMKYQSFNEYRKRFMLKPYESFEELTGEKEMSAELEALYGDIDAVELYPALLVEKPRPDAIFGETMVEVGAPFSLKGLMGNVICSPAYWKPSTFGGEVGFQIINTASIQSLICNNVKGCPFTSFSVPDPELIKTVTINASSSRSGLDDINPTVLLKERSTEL

HEK293 cells = experiment: CCK8 proliferation inhibition assay, HEK293 normal cells; format: cell-based, human; conditions: for IC50: Homo sapiens, HEK293, read-out: cell-based IC50 (HEK293, μM); for SI = IC50(HEK293)/IC50(HeLa): fold selectivity for cancer cells (HeLa) over normal cells (HEK293)
Procedure, shortened: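 HEK293 and HeLa cells were seeded at 5000 cells/well and grown 24 h at 37 °C, 5% CO2. They were then exposed 24 h to test compound at 1.0–10.0 mg/L in serum-free medium, alongside untreated, DMSO-solvent and gefitinib controls. After a PBS wash and 3 h with CCK8, […]. IC50 came from inhibition relative to control. SI = IC50(HEK293)/IC50(HeLa).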

Row | Compound | IC50 (HeLa cells) [µM] | F, activity fold compared to hit compounds, F = IC50(Hit)/IC50(Lead) (HeLa cells) | IC50 (rhCOX-2) [µM] | IC50 (HEK293 cells) [µM] | SI = IC50(HEK293)/IC50(HeLa) (HEK293 cells) | activity improvement compared to gefitinib (fold) (HeLa cells)
1 | Cc1ccc2oc(=O)c(-c3nnc(C(C)c4ccc(CC(C)C)cc4)o3)cc2c1 (centres unmarked) [8f, 3-(5-(1-(4-Isobutylphenyl)ethyl)-1,3,4-oxadiazol-2-yl)-6-methyl-2H-chromen-2-one] | 42.3 | 0.11 |  |  |  | 
2 | CC(C)Cc1ccc(C(C)C(=O)NNC(=O)c2cc3cc(Br)cc(Br)c3oc2=O)cc1 (centres unmarked) [7h, 6,8-Dibromo-N′-(2-(4-isobutylphenyl)propanoyl)-2-oxo-2H-chromene-3-carbohydrazide] | 0.889 | 5.18 |  |  |  | 
3 | CC(C)Cc1ccc(C(C)c2nnc(-c3cc4cc(Cl)cc(Cl)c4oc3=O)o2)cc1 (centres unmarked) [8d, 6,8-Dichloro-3-(5-(1-(4-isobutylphenyl)ethyl)-1,3,4-oxadiazol-2-yl)-2H-chromen-2-one] | > 200 |  |  |  |  | 
4 | C/C(=N\NC(=O)C(C)c1ccc(CC(C)C)cc1)c1cc2cc(F)ccc2oc1=O (centres unmarked) [6b, (E)-N′-(1-(6-Fluoro-2-oxo-2H-chromen-3-yl)ethylidene)-2-(4-isobutylphenyl)propanehydrazide] | 2.59 | 1.78 |  |  |  | 
5 | C/C(=N\NC(=O)C(C)c1ccc(CC(C)C)cc1)c1cc2cc(Br)cc(Br)c2oc1=O (centres unmarked) [6c, (E)-N′-(1-(6,8-Dibromo-2-oxo-2H-chromen-3-yl)ethylidene)-2-(4-isobutylphenyl)propanehydrazide] | 0.606 | 7.61 | 2.67 | 32.2 | 53.18 | approximately 10 fold
6 | C/C(=N\NC(=O)C(C)c1ccc(CC(C)C)cc1)c1cc2cc(C)ccc2oc1=O (centres unmarked) [6e, (E)-2-(4-Isobutylphenyl)-N′-(1-(6-methyl-2-oxo-2H-chromen-3-yl)ethylidene)propanehydrazide] | 2.19 | 2.11 |  |  |  | 
7 | CC(C)Cc1ccc(C(C)c2nnc(-c3cc4ccccc4oc3=O)o2)cc1 (centres unmarked) [8a, 3-(5-(1-(4-Isobutylphenyl)ethyl)-1,3,4-oxadiazol-2-yl)-2H-chromen-2-one] | 4.66 | 1.00 |  |  |  | 
8 | C/C(=N\NC(=O)C(C)c1ccc(CC(C)C)cc1)c1cc2cc(Cl)ccc2oc1=O (centres unmarked) [6g, (E)-N′-(1-(6-Chloro-2-oxo-2H-chromen-3-yl)ethylidene)-2-(4-isobutylphenyl)propanehydrazide] | 2.56 | 1.80 |  |  |  | 
9 | CC(C)Cc1ccc(C(C)C(=O)NNC(=O)c2cc3cc([N+](=O)[O-])ccc3oc2=O)cc1 (centres unmarked) [7f, N′-(2-(4-Isobutylphenyl)propanoyl)-6-nitro-2-oxo-2H-chromene-3-carbohydrazide] | 6.25 | 0.74 | 0.982 |  |  | 
10 | CC(C)Cc1ccc(C(C)c2nnc(-c3cc4cc(Cl)ccc4oc3=O)o2)cc1 (centres unmarked) [8c, 6-Chloro-3-(5-(1-(4-isobutylphenyl)ethyl)-1,3,4-oxadiazol-2-yl)-2H-chromen-2-one] | 82.2 | 0.06 |  |  |  | 
11 | C/C(=N\NC(=O)C(C)c1ccc(CC(C)C)cc1)c1cc2ccccc2oc1=O (centres unmarked) [6a, (E)-2-(4-Isobutylphenyl)-N′-(1-(2-oxo-2H-chromen-3-yl)ethylidene)propanehydrazide] | 4.64 | 1.00 |  |  |  | 
12 | CC(C)Cc1ccc(C(C)C(=O)O)cc1 (centres unmarked) [ibuprofen, reference compound] | > 200 |  |  |  |  | 
13 | C/C(=N\NC(=O)C(C)c1ccc(CC(C)C)cc1)c1cc2cc(Cl)cc(Cl)c2oc1=O (centres unmarked) [6f, (E)-N′-(1-(6,8-Dichloro-2-oxo-2H-chromen-3-yl)ethylidene)-2-(4-isobutylphenyl)propanehydrazide] | 4.34 | 1.06 | 1.51 |  |  | 
14 | C/C(=N\NC(=O)C(C)c1ccc(CC(C)C)cc1)c1cc2ccc(O)cc2oc1=O (centres unmarked) [6d, (E)-N′-(1-(7-Hydroxy-2-oxo-2H-chromen-3-yl)ethylidene)-2-(4-isobutylphenyl)propanehydrazide] | 6.65 | 0.69 | 1.04 |  |  | 
15 | CC(C)Cc1ccc(C(C)C(=O)NNC(=O)c2cc3ccc(O)cc3oc2=O)cc1 (centres unmarked) [7c, 7-Hydroxy-N′-(2-(4-isobutylphenyl)propanoyl)-2-oxo-2H-chromene-3-carbohydrazide] | 8.92 | 0.52 |  |  |  | 
16 | CC(C)Cc1ccc(C(C)C(=O)NNC(=O)c2cc3cc(Cl)cc(Cl)c3oc2=O)cc1 (centres unmarked) [7g, 6,8-Dichloro-N′-(2-(4-isobutylphenyl)propanoyl)-2-oxo-2H-chromene-3-carbohydrazide] | 0.783 | 5.89 |  | 20 | 25.49 | approximately 10 fold
17 | CC(C)Cc1ccc(C(C)c2nnc(-c3cc4cc(Br)cc(Br)c4oc3=O)o2)cc1 (centres unmarked) [8e, 6,8-Dibromo-3-(5-(1-(4-isobutylphenyl)ethyl)-1,3,4-oxadiazol-2-yl)-2H-chromen-2-one] | > 200 |  |  |  |  | 
18 | CC(C)Cc1ccc(C(C)C(=O)NNC(=O)c2cc3cc(F)ccc3oc2=O)cc1 (centres unmarked) [7e, 6-Fluoro-N′-(2-(4-isobutylphenyl)propanoyl)-2-oxo-2H-chromene-3-carbohydrazide] | 3.68 | 1.25 | 0.294 |  |  | 
19 | CC(C)Cc1ccc(C(C)c2nnc(-c3cc4cc(F)ccc4oc3=O)o2)cc1 (centres unmarked) [8b, 6-Fluoro-3-(5-(1-(4-isobutylphenyl)ethyl)-1,3,4-oxadiazol-2-yl)-2H-chromen-2-one] | 122 | 0.04 |  |  |  | 
20 | Cc1ccc2oc(=O)c(C(=O)NNC(=O)C(C)c3ccc(CC(C)C)cc3)cc2c1 (centres unmarked) [7b, N′-(2-(4-Isobutylphenyl)propanoyl)-6-methyl-2-oxo-2H-chromene-3-carbohydrazide] | 42.7 | 0.11 |  |  |  | 
21 | CC(C)Cc1ccc(C(C)C(=O)NNC(=O)c2cc3cc(Cl)ccc3oc2=O)cc1 (centres unmarked) [7d, 6-Chloro-N′-(2-(4-isobutylphenyl)propanoyl)-2-oxo-2H-chromene-3-carbohydrazide] | 137 | 0.03 |  |  |  | 
22 | CC(C)Cc1ccc(C(C)C(=O)NNC(=O)c2cc3ccccc3oc2=O)cc1 (centres unmarked) [7a, N′-(2-(4-Isobutylphenyl)propanoyl)-2-oxo-2H-chromene-3-carbohydrazide] | 4.61 | 1.00 | 2.82 |  |  | 
